Measured values taken from PMC8444931 (Clinical and Translational Science, 2021).

Tests used:
[1] = metabolism in dog lung S9 fractions; type: in vitro ADME; conditions: dog lung S9 fortified with 3'‐phosphate‐5'‐phosphosulfate; data on file
[2] = phase I part A plasma pharmacokinetics; type: in vivo, human; conditions: for Tmax / AUC(0-t) / Cmax / Vd/F: human, plasma, inhaled or intranasal
Outline: (§1)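 Healthy adults got a single nebulized dose (1, 3 or 10 mg). Blood and urine were sampled predose and over 72 h postdose. Plasma and urine PK parameters were estimated per participant and summarized as geometric mean (CV%). Urinary excretion was expressed as cumulative percentage of administered dose.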

elimination in the rat = type: in vivo; conditions: preclinical data
[3] = metabolite identification in human hepatocytes; type: in vitro ADME
[4] = metabolism in human lung S9; type: in vitro ADME; conditions: data on file
[5] = metabolite identification in dog hepatocytes; type: in vitro ADME
[6] = human plasma protein binding; type: in vitro ADME
[7] = system: cytokine‐induced STAT6 phosphorylation; test: cytokine‐induced STAT6 phosphorylation in bronchial epithelial cell lines; type: cell-based; conditions: data on file, Theravance Biopharma
[8] = metabolite identification in rat hepatocytes; type: in vitro ADME
JAK2 = JAK2 (Homo sapiens, UniProt O60674); test: biochemical
JAK1 = JAK1 (Homo sapiens, UniProt P23458); test: biochemical
JAK = test: cell‐based assays of JAK inhibition; conditions: Homo sapiens, Epithelial cell, read-out: most potent half‐maximal JAK inhibition (IC50) in a cell‐based assay
[9] = metabolism in rat lung S9; type: in vitro ADME; conditions: data on file
phase I part B = type: in vivo, human
Outline: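 Double-blind, randomized, placebo-controlled multiple ascending dose study in healthy adults aged 18–50 (FEV1 ≥80% predicted). Three cohorts of 10 (8 active, 2 placebo) got nebulized 1, 3 or 10 mg or placebo once daily for 7 days, staying in residence through day 9. Monitoring covered exams, vital signs, 12-lead ECGs, spirometry, clinical labs and MedDRA-coded TEAEs; follow-up came 1 week (±2 days) after the last dose.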

[10] = type: physicochemical; conditions: PARI eFlow nebulizer, dose range 0.1–10 mg
[11] = phase I part A urine pharmacokinetics; type: in vivo, human; conditions: geometric mean (CV%)
Outline: as §1

Tyk2 = biological target: T1, Tyk2 (Homo sapiens, UniProt P29597); test: biochemical
T1 sequence (P29597 897-1176 limits assumed): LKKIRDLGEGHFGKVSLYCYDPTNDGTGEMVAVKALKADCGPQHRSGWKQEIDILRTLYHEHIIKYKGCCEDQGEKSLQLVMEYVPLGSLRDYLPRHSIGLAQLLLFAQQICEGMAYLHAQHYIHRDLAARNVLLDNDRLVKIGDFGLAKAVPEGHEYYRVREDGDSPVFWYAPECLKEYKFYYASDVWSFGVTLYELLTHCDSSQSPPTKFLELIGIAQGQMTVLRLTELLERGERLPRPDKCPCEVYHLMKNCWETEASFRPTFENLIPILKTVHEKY

phase I part A = type: in vivo, human; conditions: for TEAE Cough / TEAE Dizziness / TEAE Headache / TEAE related to nezulcitinib / Total participants with TEAEs: part A
Outline: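 Healthy adults aged 18–50 (BMI 18–32 kg/m^2, FEV1 ≥80% predicted) in a double-blind, randomized, placebo-controlled single ascending dose study. Three cohorts of 8 (6 active, 2 placebo) got one nebulized dose of 1, 3 or 10 mg or placebo; a sentinel pair was dosed ≥24 h first. TEAEs were coded by MedDRA, with follow-up 1 week (±2 days) post-dose.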

[12] = phase I part B plasma pharmacokinetics; type: in vivo, human; conditions: for DN AUCtau / DN Cmax,ss: dose normalized; for DN AUCtau / DN Cmax,ss / Ctrough,ss: geometric mean (geometric CV%); for AUC / Cmax / Tmax: human, inhaled; for AUC / Cmax / Tmax / Ctrough,ss: plasma
Outline: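 Healthy adults got nebulized 1, 3 or 10 mg once daily for 7 days. Serial blood was drawn through 24 h after the day-1 dose and from predose through 48 h after the day-7 dose; troughs were drawn predose on days 3–6. Day-7 parameters, including dose-normalized values, were given as geometric mean (geometric CV%). Accumulation ratios were AUCtau/day-1 AUC0-24 and Cmax,ss/day-1 Cmax.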

COVID‐19 [13] = conditions: phase III RUXCOVID study; cited from earlier work
COVID‐19 [14] = conditions: in combination with remdesivir, patients with COVID‐19; cited from earlier work
[15] = one participant, 10 mg, part B, by day 9, deemed not related to study drug
[16] = part B, 1 mg once daily for 7 days (n = 8)
[17] = part B, 3 mg once daily for 7 days (n = 8)
[18] = part B, 10 mg once daily for 7 days (n = 8)
[19] = part B, all nezulcitinib doses, Total (n = 24)
[20] = all nezulcitinib doses, Total (n = 18)
[21] = single inhaled dose 1 mg (n = 6)
[22] = single inhaled dose 3 mg (n = 6)
[23] = single inhaled dose 10 mg (n = 6)

Sequence of JAK2 (O60674 849-1124 limits assumed): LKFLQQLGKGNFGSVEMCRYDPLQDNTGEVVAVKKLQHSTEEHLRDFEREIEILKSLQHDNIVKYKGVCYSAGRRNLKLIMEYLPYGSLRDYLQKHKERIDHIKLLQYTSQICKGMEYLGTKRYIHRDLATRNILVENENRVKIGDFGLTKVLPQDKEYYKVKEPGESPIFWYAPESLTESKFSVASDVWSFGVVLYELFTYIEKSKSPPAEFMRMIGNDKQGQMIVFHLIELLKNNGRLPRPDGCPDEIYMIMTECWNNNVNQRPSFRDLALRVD
Sequence of JAK1 (P23458 875-1153 limits assumed): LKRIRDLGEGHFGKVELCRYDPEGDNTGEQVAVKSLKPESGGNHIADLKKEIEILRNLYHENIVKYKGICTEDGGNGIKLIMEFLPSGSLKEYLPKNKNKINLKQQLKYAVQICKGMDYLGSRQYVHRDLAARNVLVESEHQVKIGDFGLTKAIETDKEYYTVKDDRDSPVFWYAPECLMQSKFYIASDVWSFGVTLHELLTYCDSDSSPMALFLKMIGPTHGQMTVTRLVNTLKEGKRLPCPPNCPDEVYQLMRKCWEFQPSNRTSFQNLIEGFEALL

SMILES: CCc1cc(O)ccc1-c1ccc2c(-c3nc4c([nH]3)CN(C(C)C)[C@H](C(=O)N3CC(N(C)C)C3)C4)n[nH]c2c1 [Nezulcitinib]
- metabolic stability in lung S9 [1]: extensive conversion to the sulfation product
- Tmax [2]: ~1 h
- AUC(0-t) ([2]; 1 mg): 18.7 ng·h/mL
- Cmax ([2]; 1 mg): 5.5 ng/mL
- Vd/F ([2]; 1 mg): 1390 L
- AUC(0-t) ([2]; 3 mg): 45.2 ng·h/mL
- Cmax ([2]; 3 mg): 13.8 ng/mL
- Tmax ([2]; 3 mg): 1 h
- Vd/F ([2]; 3 mg): 2300 L
- AUC(0-t) ([2]; 10 mg): 157 ng·h/mL
- Cmax ([2]; 10 mg): 47.3 ng/mL
- Tmax ([2]; 10 mg): 1 h
- Vd/F ([2]; 10 mg): 2200 L
- dose proportionality of plasma exposures (Cmax and AUC0‐t) ([2]; part A, single dose 1, 3, 10 mg): increased proportionally
- amount eliminated in the urine and bile as unchanged compound (elimination in the rat): minor amount
- primary metabolite [3]: an oxidation, methylation, and glucuronidation product
- metabolic stability in lung S9 [4]: relatively stable
- primary metabolite [5]: sulfation product
- fraction unbound [6]: 0.019
- inhibition of cytokine‐induced STAT6 phosphorylation [7]: inhibits
- primary metabolite [8]: sulfation product
- Ki (JAK2): 0.0251 nM
- Ki (JAK1): 0.0501 nM
- IC50 (JAK): 12.6 nM
- metabolic stability in lung S9 [9]: relatively stable
- alanine aminotransferase (ALT) elevation (phase I part B; [15]): 3.8 × ULN
- aspartate aminotransferase (AST) elevation (phase I part B; [15]): approximately 2.8 × ULN
- Moderate or severe TEAEs (phase I part B; [16]): 0 n (%)
- TEAE Cough (phase I part B; [16]): 0 n (%)
- TEAE Dizziness (phase I part B; [16]): 1 (13) n (%)
- TEAE Headache (phase I part B; [16]): 1 (13) n (%)
- TEAE Lethargy (phase I part B; [16]): 1 (13) n (%)
- TEAE Medical device site reaction (phase I part B; [16]): 0 n (%)
- TEAE related to nezulcitinib (phase I part B; [16]): 0 n (%)
- Total participants with TEAEs (phase I part B; [16]): 4 (50) n (%)
- Moderate or severe TEAEs (phase I part B; [17]): 0 n (%)
- TEAE Cough (phase I part B; [17]): 2 (25) n (%)
- TEAE Dizziness (phase I part B; [17]): 1 (13) n (%)
- TEAE Headache (phase I part B; [17]): 3 (38) n (%)
- TEAE Lethargy (phase I part B; [17]): 0 n (%)
- TEAE Medical device site reaction (phase I part B; [17]): 0 n (%)
- TEAE related to nezulcitinib (phase I part B; [17]): 0 n (%)
- Total participants with TEAEs (phase I part B; [17]): 3 (38) n (%)
- Moderate or severe TEAEs (phase I part B; [18]): 2 (25) n (%)
- TEAE Cough (phase I part B; [18]): 3 (38) n (%)
- TEAE Dizziness (phase I part B; [18]): 1 (13) n (%)
- TEAE Headache (phase I part B; [18]): 0 n (%)
- TEAE Lethargy (phase I part B; [18]): 0 n (%)
- TEAE Medical device site reaction (phase I part B; [18]): 1 (13) n (%)
- TEAE related to nezulcitinib (phase I part B; [18]): 1 (13) n (%)
- Total participants with TEAEs (phase I part B; [18]): 6 (75) n (%)
- TEAE Cough (phase I part B; [19]): 5 (21) n (%)
- TEAE Dizziness (phase I part B; [19]): 3 (13) n (%)
- TEAE Headache (phase I part B; [19]): 4 (17) n (%)
- TEAE Lethargy (phase I part B; [19]): 1 (4) n (%)
- TEAE Medical device site reaction (phase I part B; [19]): 1 (4) n (%)
- TEAE related to nezulcitinib (phase I part B; [19]): 1 (4) n (%)
- Total participants with TEAEs (phase I part B; [19]): 13 (54) n (%)
- changes from baseline in vital sign and ECG assessments (phase I part B; parts A and B): No clinically significant changes
- severe or serious AEs (phase I part B; parts A and B): No severe or serious AEs
- tolerability (phase I part B; single daily doses up to 10 mg for 7 days, healthy participants): generally well‐tolerated
- emitted fine particle dose, of the nominal dose [10]: 40%
- Cum%Dose (cumulative percentage of administered dose excreted) ([11]; single inhaled dose 1 mg): 0.97 (38.3) %
- Cum%Dose (cumulative percentage of administered dose excreted) ([11]; single inhaled dose 3 mg): 0.72 (17.5) %
- Cum%Dose (cumulative percentage of administered dose excreted) ([11]; single inhaled dose 10 mg): 0.84 (41.6) %
- Ki (Tyk2): 0.631 nM
- TEAE Cough (phase I part A; [20]): 2 (11) n (%)
- TEAE Dizziness (phase I part A; [20]): 2 (11) n (%)
- TEAE Headache (phase I part A; [20]): 1 (6) n (%)
- TEAE related to nezulcitinib (phase I part A; [20]): 0 n (%)
- Total participants with TEAEs (phase I part A; [20]): 6 (33) n (%)
- TEAE Cough (phase I part A; [21]): 1 (17) n (%)
- TEAE Dizziness (phase I part A; [21]): 1 (17) n (%)
- TEAE Headache (phase I part A; [21]): 1 (17) n (%)
- TEAE related to nezulcitinib (phase I part A; [21]): 0 n (%)
- Total participants with TEAEs (phase I part A; [21]): 4 (67) n (%)
- TEAE Cough (phase I part A; [22]): 0 n (%)
- TEAE Dizziness (phase I part A; [22]): 0 n (%)
- TEAE Headache (phase I part A; [22]): 0 n (%)
- TEAE related to nezulcitinib (phase I part A; [22]): 0 n (%)
- Total participants with TEAEs (phase I part A; [22]): 0 n (%)
- TEAE Cough (phase I part A; [23]): 1 (17) n (%)
- TEAE Dizziness (phase I part A; [23]): 1 (17) n (%)
- TEAE Headache (phase I part A; [23]): 0 n (%)
- TEAE related to nezulcitinib (phase I part A; [23]): 0 n (%)
- Total participants with TEAEs (phase I part A; [23]): 2 (33) n (%)
- tolerability (phase I part A; single inhaled dose, healthy participants): generally well‐tolerated
- DN AUCtau ([12]; part B day 7, 1 mg once daily): 21.0 (25.7) ng•h/ml/mg
- DN Cmax,ss ([12]; part B day 7, 1 mg once daily): 5.6 (24.1) ng/ml/mg
- DN AUCtau ([12]; part B day 7, 3 mg once daily): 17.2 (32.5) ng•h/ml/mg
- DN Cmax,ss ([12]; part B day 7, 3 mg once daily): 5.9 (42.6) ng/ml/mg
- DN AUCtau ([12]; part B day 7, 10 mg once daily): 17.8 (65.0) ng•h/ml/mg
- DN Cmax,ss ([12]; part B day 7, 10 mg once daily): 5.0 (46.4) ng/ml/mg
- AUC ([12]; 1 mg): 21 ng·h/mL
- Cmax ([12]; 1 mg): 5.6 ng/mL
- Tmax ([12]; 1 mg): 1 h
- AUC ([12]; 3 mg): 51.6 ng·h/mL
- Cmax ([12]; 3 mg): 17.6 ng/mL
- Tmax ([12]; 3 mg): 1 h
- AUC ([12]; 10 mg): 178 ng·h/mL
- Cmax ([12]; 10 mg): 49.6 ng/mL
- Tmax ([12]; 10 mg): 1 h
- dose proportionality of plasma exposures (Cmax and AUC0–t) ([12]; part B, 7 days of once‐daily dosing 1, 3, 10 mg): increased proportionally
- time to steady‐state plasma concentrations ([12]; part B, once‐daily dosing, from daily plasma trough concentrations): ≤ 4 days
- Ctrough,ss ([12]; part B day 7, 1 mg once daily): 0.2 (29.5) ng/ml
- Ctrough,ss ([12]; part B day 7, 3 mg once daily): 0.3 (39.0) ng/ml
- Ctrough,ss ([12]; part B day 7, 10 mg once daily): 1.1 (83.6) ng/ml

SMILES: N#CC[C@H](C1CCCC1)n1cc(-c2ncnc3[nH]ccc23)cn1 [ruxolitinib]
- primary end point (COVID‐19 [13]): did not meet its primary end point

SMILES: CCS(=O)(=O)N1CC(CC#N)(n2cc(-c3ncnc4[nH]ccc34)cn2)C1 [baricitinib]
- recovery time (COVID‐19 [14]): significantly shortened recovery time
